Data set [1] has as its system Mus musculus. The data set is described as follows: Maximal metrazole seizures was determined for the inhibition of hind limb tonus in mouse 1 hr after po dosing. The class given is functional. The settings on record: Hindlimb. In a few lines: (§1)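 Oral dosing, with seizures assessed 1 h later. The endpoint is inhibition of hind limb tonus, expressed as ED50 in mg/kg po.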

In data set [2] the test system is Mus musculus. The data set is described as follows: Maximal electroshock seizures was determined for the inhibition of hind limb tonus in mouse by 1 hr after po dose. It is filed as functional. The settings on record: Hindlimb. In a few lines: as §1
The nature of data set [3]: Tested for the neurotoxicity in mouse rotarod test was reported 1 hr after po dosing. It is filed as toxicity, organism-based. The settings on record: in vivo. An outline of the steps:
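Trained mice were placed on a rotating rod 1 h after oral dosing. TD50 (mg/kg) is the dose at which 50% of animals fall off the rod, reported with its range.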
On the technique in general: In the rotarod test animals must keep their balance on a rotating rod.

The test system of a further data set is Rattus norvegicus. The data set is described as follows: Maximal electroshock seizures determined for the inhibition of hind limb tonus in rat 1 hr after po dosing. It is filed as functional. The settings on record: Hindlimb. In a few lines: as §1
Data set [4] can be described thus: Tested for the neurotoxicity in mouse rotarod test was reported 2 hr after po dosing. It is filed as toxicity, organism-based. The settings on record: in vivo.

Each structure is given as a SMILES string.

Data on twelve compounds can be found in ChEMBL document CHEMBL1123753, “Substituted 1,3,4-thiadiazoles with anticonvulsant activity. 3. Guanidines” (J Med Chem, 1987).

For orientation: ED50 means the midpoint of the dose-response relation. The low end stands for an effect at a small dose, the high end for a need for a large dose. Take `CN(C1=NCCN1)c1nnc(-c2ccccc2C(F)(F)F)s1`: the ED50 with Mus musculus [1] and in the data set with Mus musculus [2] was above 100 mg/kg throughout.

For `FC(F)(F)c1ccccc1-c1nnc(NC2=NCCN2)s1`, the ED50 in the data set with Mus musculus [1] and in the data set on Mus musculus [2] was above 100 mg/kg each time.

The TD50 is the dose at which the toxic effect under study appears in half of the subjects. As for `C/N=C(\N)Nc1nnc(-c2ccccc2C(F)(F)F)s1`, the TD50 at 1 h in data set [3] was above 400 mg/kg. Further, the ED50 in the data set on Mus musculus [1] came to 44 mg/kg; in the data set with Mus musculus [2], 49 mg/kg.

`CCCC/N=C(\N)Nc1nnc(-c2ccccc2C(F)(F)F)s1`: the ED50 turned out to be 225 mg/kg with Mus musculus [1] and 142 mg/kg with Mus musculus [2].

As for `N=C(N)Nc1nnc(-c2ccccc2C(F)(F)F)s1`, the results for the ED50 with Rattus norvegicus, in the data set with Mus musculus [1] and with Mus musculus [2] were 22 mg/kg, 45 mg/kg and 27 mg/kg, respectively. The same compound registered a TD50 at 1 h in data set [3] of 384 mg/kg.

On to `CN(C)CCC/N=C(\N)Nc1nnc(-c2ccccc2C(F)(F)F)s1`, for which the ED50 with Mus musculus [1] and in the data set with Mus musculus [2] was above 100 mg/kg each time.

On to `COCCC/N=C(\N)Nc1nnc(-c2ccccc2C(F)(F)F)s1`, for which the results for the ED50 in the data set with Mus musculus [1] and in the data set on Mus musculus [2] were 78 mg/kg and above 100 mg/kg, respectively.

Take `N=C(NCc1ccccc1)Nc1nnc(-c2ccccc2C(F)(F)F)s1`: the ED50 in the data set on Mus musculus [1] and in the data set on Mus musculus [2] was above 100 mg/kg in each case.

Take `CN(N)c1nnc(-c2ccc(-c3ccccc3)cc2)s1`: the ED50 in the data set with Rattus norvegicus was 16 mg/kg; in the data set on Mus musculus [1] it was 27 mg/kg; with Mus musculus [2], 18 mg/kg. Besides, the TD50 at 2 h in data set [4] is above 1000 mg/kg.

Take `NC(=O)N1c2ccccc2C=Cc2ccccc21` [CARBAMAZEPINE]: the ED50 stood at 4 mg/kg in the data set with Rattus norvegicus, 11 mg/kg in the data set with Mus musculus [1] and 20 mg/kg in the data set with Mus musculus [2].

Turning to `CCC1(c2ccccc2)C(=O)NC(=O)NC1=O` [PHENOBARBITAL], the ED50 in the data set with Rattus norvegicus worked out at 9 mg/kg; with Mus musculus [1], 4 mg/kg; in the data set with Mus musculus [2], 12 mg/kg.

For the compound `O=C1NC(=O)C(c2ccccc2)(c2ccccc2)N1` [PHENYTOIN], the ED50 in the data set on Rattus norvegicus amounted to 14 mg/kg; in the data set on Mus musculus [1], 8 mg/kg; in the data set on Mus musculus [2] it was 8 mg/kg.
